From ChEMBL document CHEMBL3739255, “Novel Series of Dihydropyridinone P2X7 Receptor Antagonists” (J Med Chem, 2015)

Key:
[1] = organism: Rattus norvegicus; experiment: Inhibition of rat central type benzodiazepine receptor at 10 uM by radioligand binding assay
Method in brief: (§1)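 Single-concentration screen at 10 uM in a commercial 78-receptor panel run by CEREP; results are given as % inhibition.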

[2] = Metabolic stability in human plasma; format: ADME, cell-free; details: read-out: Stability (converted)
Method in brief: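 Compound incubated in human plasma for 4 h and monitored for degradation.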

[3] = target: Pituitary adenylate cyclase-activating polypeptide type I receptor (Homo sapiens) (UniProt P41586); experiment: Inhibition of human PAC1 at 10 uM by radioligand binding assay
Method in brief: (§2)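 Commercial receptor scan across a 78-target panel, with percent inhibition measured at a test concentration of 10 uM.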

[4] = target: Mu-type opioid receptor (Homo sapiens) (UniProt P35372); experiment: Inhibition of human mu opioid receptor at 10 uM by radioligand binding assay
Method in brief: (§3)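 Outsourced broad receptor-screening panel of 78 targets, each tested at a single 10 uM concentration; read-out is percent inhibition. Detailed conditions are given only in the Supporting Information.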

[5] = target: Neuropeptide Y receptor type 2 (Homo sapiens) (UniProt P49146); experiment: Inhibition of human neuropeptide Y2 receptor at 10 uM by radioligand binding assay; method in brief: as §3
[6] = target: Neuropeptide Y receptor type 1 (Homo sapiens) (UniProt P25929); experiment: Inhibition of human neuropeptide Y1 receptor at 10 uM by radioligand binding assay; method in brief: as §3
[7] = target: P2X purinoceptor 7 (Rattus norvegicus, UniProt Q64663); experiment: Antagonist activity at rat P2X7R expressed in BzATP-stimulated HEK293 cells incubated for 20 mins followed by BzATP stimulation measured every 1 sec for 60 secs followed by 3 sec intervals for 4 mins by FLIPR Ca2+ assay in presence of ionomycin; format: cell-based
[8] = tested on: Liver microsome; experiment: Drug metabolism in human liver microsomes assessed as GSH adduct UV peak area at 20 uM preincubated for 5 mins followed by NADPH addition measured after 60 mins by LC/MS/MS analysis relative to total area of GSH adduct, other metabolites, parent compound; format: ADME; details: 1 h, BLD = below limit of detection
[9] = tested on: Liver microsome; experiment: Drug metabolism in rat liver microsomes assessed as GSH adduct UV peak area at 20 uM preincubated for 5 mins followed by NADPH addition measured after 60 mins by LC/MS/MS analysis relative to total area of GSH adduct, other metabolites, parent compound; format: ADME; details: 1 h, BLD = below limit of detection
[10] = Oral bioavailability in rat at 2 mg/kg administered as single dose; format: ADME, organism-based; details: in vivo
Method in brief: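 Rats given a single dose, iv 0.5 mg/kg or po 2 mg/kg, with n ≥ 2 per time point. Bioavailability is derived from the po and iv exposures. Vdss is reported in L/kg.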

[11] = Clearance in rat at 0.5 mg/kg, iv administered as single dose; format: ADME, organism-based; details: in vivo
Method in brief: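 Single-dose rat PK: iv at 0.5 mg/kg and po at 2 mg/kg. n ≥ 2 animals per time point. Oral AUC normalized to dose; clearance, Vdss and half-life taken from the iv arm.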

[12] = Binding affinity to Cytochrome P450 in rat liver microsomes at 10 uM incubated for 30 mins; format: ADME; details: 0.5 h
Method in brief: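 Covalent binding in rat and human liver microsomes, run both without and with NADPH.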

[13] = target: P2X purinoceptor 2 (Homo sapiens, UniProt Q9UBL9); experiment: Inhibition of P2X2R (unknown origin)
Method in brief: (§4)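 Selectivity at other P2X receptor subtypes, read as IC50 in a FLIPR Ca2+ flux assay.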

[14] = target: P2X purinoceptor 4 (Homo sapiens, UniProt Q99571); experiment: Inhibition of P2X4R (unknown origin); method in brief: as §4
[15] = target: Prostacyclin receptor (Homo sapiens) (UniProt P43119); experiment: Inhibition of human prostanoid IP1 receptor at 10 uM; format: functional; method in brief: as §3
[16] = target: P2X purinoceptor 5 (Homo sapiens, UniProt Q93086); experiment: Inhibition of P2X5R (unknown origin); method in brief: as §4
[17] = target: Melatonin receptor type 1A (Homo sapiens) (UniProt P48039); experiment: Inhibition of human melatonin receptor type 1A at 10 uM; method in brief: as §3
[18] = target: Muscarinic acetylcholine receptor M2 (Homo sapiens) (UniProt P08172); experiment: Inhibition of human muscarinic M2 receptor at 10 uM; method in brief: as §3
[19] = target: Adenosine receptor A1 (Homo sapiens) (UniProt P30542); experiment: Inhibition of human adenosine A1 receptor at 10 uM; method in brief: as §3
[20] = target: Beta-2 adrenergic receptor (Homo sapiens) (UniProt P07550); experiment: Inhibition of human beta2-adrenoceptor at 10 uM by radioligand binding assay; method in brief: as §3
[21] = target: Type-1 angiotensin II receptor (Homo sapiens) (UniProt P30556); experiment: Inhibition of human angiotensin 2 receptor 1 at 10 uM; method in brief: as §3
[22] = organism: Rattus norvegicus; experiment: Inhibition of rat bombesin receptor at 10 uM; method in brief: as §1
[23] = target: B2 bradykinin receptor (Homo sapiens) (UniProt P30411); experiment: Inhibition of human bradykinin 2 receptor at 10 uM by radioligand binding assay; method in brief: as §3
[24] = target: D(1A) dopamine receptor (Homo sapiens) (UniProt P21728); experiment: Inhibition of human dopamine D1 receptor at 10 uM; method in brief: as §3
[25] = target: Endothelin-1 receptor (Homo sapiens) (UniProt P25101); experiment: Inhibition of human ETA receptor at 10 uM by radioligand binding assay; method in brief: as §2
[26] = organism: Rattus norvegicus; experiment: Inhibition of rat GABA receptor at 10 uM by radioligand binding assay; method in brief: as §3
[27] = target: Platelet-derived growth factor receptor (Mus musculus) (UniProt P05622+P26618); experiment: Inhibition of mouse PDGFR at 10 uM by radioligand binding assay; format: protein-complex assay; method in brief: as §3
[28] = target: Melanocortin receptor 4 (Homo sapiens) (UniProt P32245); experiment: Inhibition of human MC4 receptor at 10 uM; method in brief: as §2
[29] = target: Muscarinic acetylcholine receptor M3 (Homo sapiens) (UniProt P20309); experiment: Inhibition of human muscarinic M3 receptor at 10 uM; method in brief: as §3
[30] = target: Muscarinic acetylcholine receptor M5 (Homo sapiens) (UniProt P08912); experiment: Inhibition of human muscarinic M5 receptor at 10 uM; method in brief: as §3
[31] = target: Substance-K receptor (Homo sapiens) (UniProt P21452); experiment: Inhibition of human NK2 receptor at 10 uM by radioligand binding assay; method in brief: as §2
[32] = target: Neuromedin-K receptor (Homo sapiens) (UniProt P29371); experiment: Inhibition of human NK3 receptor at 10 uM; method in brief: as §2
[33] = target: 5-hydroxytryptamine receptor 2C (Homo sapiens) (UniProt P28335); experiment: Inhibition of human 5-HT2C receptor at 10 uM by radioligand binding assay; method in brief: as §2
[34] = target: Vasoactive intestinal polypeptide receptor 1 (Homo sapiens) (UniProt P32241); experiment: Inhibition of human VP1 receptor at 10 uM by radioligand binding assay; method in brief: as §3
[35] = target: Prostaglandin E2 receptor EP4 subtype (Homo sapiens) (UniProt P35408); experiment: Inhibition of human prostanoid EP4 receptor at 10 uM by radioligand binding assay; method in brief: as §3
[36] = target: Small conductance calcium-activated potassium channel (Rattus norvegicus) (UniProt P70604+P70606+P70605); experiment: Inhibition of rat small conductance calcium-activated potassium channel at 10 uM by radioligand binding assay; format: protein assay; method in brief: as §1
[37] = organism: Rattus norvegicus; experiment: Inhibition of rat GABA-chloride channel receptor at 10 uM by radioligand binding assay; method in brief: as §3
[38] = target: adenosine A3 receptor (Homo sapiens) (UniProt P0DMS8); experiment: Inhibition of human adenosine A3 receptor at 10 uM by radioligand binding assay

Chain of Type-1 angiotensin II receptor (Homo sapiens) (P30556 whole entry): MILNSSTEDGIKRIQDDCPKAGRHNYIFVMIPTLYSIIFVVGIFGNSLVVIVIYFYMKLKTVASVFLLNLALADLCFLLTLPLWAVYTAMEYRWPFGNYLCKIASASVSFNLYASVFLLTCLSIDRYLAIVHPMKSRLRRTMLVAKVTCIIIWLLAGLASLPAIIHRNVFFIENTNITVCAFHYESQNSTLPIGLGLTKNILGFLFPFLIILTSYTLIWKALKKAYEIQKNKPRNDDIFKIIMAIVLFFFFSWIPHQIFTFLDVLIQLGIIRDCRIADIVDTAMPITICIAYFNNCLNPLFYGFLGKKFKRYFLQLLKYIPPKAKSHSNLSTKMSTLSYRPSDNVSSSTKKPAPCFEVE
Chain of Melanocortin receptor 4 (Homo sapiens) (P32245 whole entry): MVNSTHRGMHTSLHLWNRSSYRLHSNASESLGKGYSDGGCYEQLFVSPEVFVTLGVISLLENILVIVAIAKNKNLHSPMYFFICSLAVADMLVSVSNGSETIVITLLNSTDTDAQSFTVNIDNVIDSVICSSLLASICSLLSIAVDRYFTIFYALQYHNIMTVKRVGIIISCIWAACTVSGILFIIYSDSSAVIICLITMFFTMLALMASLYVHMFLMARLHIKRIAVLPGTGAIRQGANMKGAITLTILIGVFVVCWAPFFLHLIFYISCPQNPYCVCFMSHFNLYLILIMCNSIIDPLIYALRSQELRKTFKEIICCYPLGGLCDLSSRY
Chain of Mu-type opioid receptor (Homo sapiens) (P35372 whole entry): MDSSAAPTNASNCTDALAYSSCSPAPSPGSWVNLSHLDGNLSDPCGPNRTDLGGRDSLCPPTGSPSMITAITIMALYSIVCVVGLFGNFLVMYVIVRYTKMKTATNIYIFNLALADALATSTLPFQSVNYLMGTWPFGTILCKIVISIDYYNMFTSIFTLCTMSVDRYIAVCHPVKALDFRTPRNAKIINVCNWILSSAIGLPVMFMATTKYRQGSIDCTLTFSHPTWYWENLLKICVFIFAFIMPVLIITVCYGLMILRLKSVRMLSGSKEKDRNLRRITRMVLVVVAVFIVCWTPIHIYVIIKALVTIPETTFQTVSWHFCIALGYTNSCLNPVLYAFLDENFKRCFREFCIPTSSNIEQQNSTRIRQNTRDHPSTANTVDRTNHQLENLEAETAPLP
Chain of Vasoactive intestinal polypeptide receptor 1 (Homo sapiens) (P32241 whole entry): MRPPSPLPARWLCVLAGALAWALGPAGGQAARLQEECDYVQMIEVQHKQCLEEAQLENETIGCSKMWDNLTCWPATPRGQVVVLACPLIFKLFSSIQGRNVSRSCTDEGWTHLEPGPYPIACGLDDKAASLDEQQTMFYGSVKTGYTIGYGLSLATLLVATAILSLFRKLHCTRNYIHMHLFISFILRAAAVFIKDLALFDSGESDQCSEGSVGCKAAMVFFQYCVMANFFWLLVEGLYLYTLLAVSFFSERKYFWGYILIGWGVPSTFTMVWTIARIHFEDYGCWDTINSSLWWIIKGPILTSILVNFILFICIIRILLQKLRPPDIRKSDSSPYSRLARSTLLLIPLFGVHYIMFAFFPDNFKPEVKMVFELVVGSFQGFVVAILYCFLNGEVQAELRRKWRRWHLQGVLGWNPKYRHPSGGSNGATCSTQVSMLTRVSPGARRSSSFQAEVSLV
Chain of Prostaglandin E2 receptor EP4 subtype (Homo sapiens) (P35408 whole entry): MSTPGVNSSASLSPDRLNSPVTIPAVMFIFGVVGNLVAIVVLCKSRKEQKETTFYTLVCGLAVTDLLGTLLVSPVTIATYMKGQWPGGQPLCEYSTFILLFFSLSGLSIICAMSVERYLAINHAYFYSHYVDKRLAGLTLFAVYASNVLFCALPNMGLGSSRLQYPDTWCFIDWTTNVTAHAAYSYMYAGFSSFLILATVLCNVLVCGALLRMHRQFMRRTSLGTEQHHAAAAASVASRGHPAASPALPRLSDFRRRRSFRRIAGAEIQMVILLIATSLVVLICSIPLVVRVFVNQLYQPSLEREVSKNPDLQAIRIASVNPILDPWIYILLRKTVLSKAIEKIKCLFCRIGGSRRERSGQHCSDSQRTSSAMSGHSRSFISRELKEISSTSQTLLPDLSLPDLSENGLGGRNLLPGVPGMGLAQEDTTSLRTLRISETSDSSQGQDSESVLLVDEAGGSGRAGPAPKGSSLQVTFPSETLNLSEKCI
Chain of Endothelin-1 receptor (Homo sapiens) (P25101 whole entry): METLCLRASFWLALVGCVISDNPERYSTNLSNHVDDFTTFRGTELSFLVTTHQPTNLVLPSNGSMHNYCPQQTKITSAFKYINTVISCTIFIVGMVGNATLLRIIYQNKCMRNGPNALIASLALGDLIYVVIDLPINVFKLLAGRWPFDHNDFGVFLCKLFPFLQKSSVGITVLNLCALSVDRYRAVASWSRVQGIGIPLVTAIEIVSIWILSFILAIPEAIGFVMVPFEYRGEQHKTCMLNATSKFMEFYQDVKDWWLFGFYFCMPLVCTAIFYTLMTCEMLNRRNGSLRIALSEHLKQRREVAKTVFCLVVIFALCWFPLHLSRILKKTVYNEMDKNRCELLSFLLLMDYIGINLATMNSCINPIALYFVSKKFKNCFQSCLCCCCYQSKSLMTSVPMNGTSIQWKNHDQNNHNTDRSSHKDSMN
Chain of Substance-K receptor (Homo sapiens) (P21452 whole entry): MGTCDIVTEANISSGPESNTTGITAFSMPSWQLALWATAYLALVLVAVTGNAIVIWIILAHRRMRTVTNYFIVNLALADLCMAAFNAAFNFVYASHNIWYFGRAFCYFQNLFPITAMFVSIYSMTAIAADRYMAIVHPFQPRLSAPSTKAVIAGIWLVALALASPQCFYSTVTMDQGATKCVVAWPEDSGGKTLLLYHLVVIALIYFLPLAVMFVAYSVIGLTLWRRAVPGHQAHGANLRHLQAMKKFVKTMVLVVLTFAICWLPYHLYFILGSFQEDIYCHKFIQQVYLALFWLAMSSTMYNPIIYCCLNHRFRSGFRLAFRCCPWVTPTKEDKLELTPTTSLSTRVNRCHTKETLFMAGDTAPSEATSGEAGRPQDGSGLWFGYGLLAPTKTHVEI
Chain of Neuropeptide Y receptor type 1 (Homo sapiens) (P25929 whole entry): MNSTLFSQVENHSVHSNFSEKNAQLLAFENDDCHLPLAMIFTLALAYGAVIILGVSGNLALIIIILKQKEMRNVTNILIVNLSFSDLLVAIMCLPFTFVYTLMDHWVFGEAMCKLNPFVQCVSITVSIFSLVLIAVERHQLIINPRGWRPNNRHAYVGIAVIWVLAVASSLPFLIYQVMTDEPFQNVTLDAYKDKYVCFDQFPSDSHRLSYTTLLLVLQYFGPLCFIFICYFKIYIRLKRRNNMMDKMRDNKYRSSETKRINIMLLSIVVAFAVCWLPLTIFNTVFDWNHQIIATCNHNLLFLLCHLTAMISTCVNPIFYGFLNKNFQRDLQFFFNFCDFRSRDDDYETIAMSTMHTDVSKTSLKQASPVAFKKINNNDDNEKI
Chain of Melatonin receptor type 1A (Homo sapiens) (P48039 whole entry): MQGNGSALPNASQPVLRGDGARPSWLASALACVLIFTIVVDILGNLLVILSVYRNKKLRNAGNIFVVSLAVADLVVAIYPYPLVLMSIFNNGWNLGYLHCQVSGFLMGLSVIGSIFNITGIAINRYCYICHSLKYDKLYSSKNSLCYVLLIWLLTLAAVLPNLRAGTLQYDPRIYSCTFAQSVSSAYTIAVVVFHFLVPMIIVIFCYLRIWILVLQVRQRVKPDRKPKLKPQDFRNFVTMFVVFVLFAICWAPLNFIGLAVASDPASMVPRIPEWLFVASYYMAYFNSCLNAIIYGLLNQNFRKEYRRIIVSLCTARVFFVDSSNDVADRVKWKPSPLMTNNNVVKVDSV
Chain of P2X purinoceptor 2 (Q9UBL9 whole entry): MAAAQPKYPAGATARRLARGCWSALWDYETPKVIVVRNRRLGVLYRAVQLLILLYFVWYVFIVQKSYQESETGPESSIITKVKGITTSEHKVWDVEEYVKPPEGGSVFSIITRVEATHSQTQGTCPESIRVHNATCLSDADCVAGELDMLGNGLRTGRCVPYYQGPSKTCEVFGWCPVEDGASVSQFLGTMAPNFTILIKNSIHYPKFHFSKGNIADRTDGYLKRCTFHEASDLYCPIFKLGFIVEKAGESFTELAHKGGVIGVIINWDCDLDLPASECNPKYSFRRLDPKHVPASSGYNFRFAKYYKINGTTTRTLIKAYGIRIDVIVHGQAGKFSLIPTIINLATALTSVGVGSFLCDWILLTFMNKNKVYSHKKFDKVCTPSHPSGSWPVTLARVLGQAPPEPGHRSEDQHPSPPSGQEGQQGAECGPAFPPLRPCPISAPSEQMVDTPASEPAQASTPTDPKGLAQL
Chain of Muscarinic acetylcholine receptor M3 (Homo sapiens) (P20309 whole entry, looked up): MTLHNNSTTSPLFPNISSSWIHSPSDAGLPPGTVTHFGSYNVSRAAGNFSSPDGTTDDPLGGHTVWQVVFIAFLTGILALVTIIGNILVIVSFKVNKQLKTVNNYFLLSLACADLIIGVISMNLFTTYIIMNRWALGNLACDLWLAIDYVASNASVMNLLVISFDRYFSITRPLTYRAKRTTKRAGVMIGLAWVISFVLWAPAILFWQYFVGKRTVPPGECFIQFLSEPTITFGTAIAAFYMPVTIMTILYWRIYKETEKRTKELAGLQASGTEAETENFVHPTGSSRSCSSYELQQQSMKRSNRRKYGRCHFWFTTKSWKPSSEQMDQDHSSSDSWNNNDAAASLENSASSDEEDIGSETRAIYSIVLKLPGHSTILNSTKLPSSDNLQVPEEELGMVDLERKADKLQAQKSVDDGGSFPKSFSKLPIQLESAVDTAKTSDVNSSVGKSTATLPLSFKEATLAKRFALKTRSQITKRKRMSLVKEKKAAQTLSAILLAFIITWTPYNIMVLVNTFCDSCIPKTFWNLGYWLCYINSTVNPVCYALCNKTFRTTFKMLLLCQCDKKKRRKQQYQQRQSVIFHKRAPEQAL

inhibition [1]: < 30%
half-life [2]: 4 h
inhibition [3]: < 30%
inhibition [4]: < 30%
inhibition [5]: < 30%
inhibition [6]: < 30%
IC50 [7]: > 10 µM
Drug metabolism [8]: BLD
Drug metabolism [9]: BLD
bioavailability [10]: 74%
clearance [11]: 8.4 mL/min/kg
PB [12]: Not Active
IC50 [13]: > 10 µM
IC50 [14]: > 10 µM
inhibition [15]: < 30%
IC50 [16]: > 10 µM
inhibition [17]: < 30%
inhibition [18]: < 30%
inhibition [19]: < 30%
inhibition [20]: < 30%
inhibition [21]: < 30%
inhibition [22]: < 30%
inhibition [23]: < 30%
inhibition [24]: < 30%
inhibition [25]: < 30%
inhibition [26]: < 30%
inhibition [27]: < 30%
inhibition [28]: < 30%
inhibition [29]: < 30%
inhibition [30]: < 30%
inhibition [31]: < 30%
inhibition [32]: < 30%
inhibition [33]: < 30%
inhibition [34]: < 30%
inhibition [35]: < 30%
inhibition [36]: < 30%
inhibition [37]: < 30%
inhibition [38]: < 30%
SMILES: Cc1cc(Cl)c(OCCO)cc1NC(=O)C1=CNC(=O)C[C@H]1c1ccc(F)cc1
